From paper PMC4469273 (Current pharmaceutical biotechnology, 2014)

Legend:
[1] = tested on: HUVEC invasion by S. aureus ATCC 29213 (MSSA); assay: Invasion assay: HUVEC infected with Alexa Fluor 488-labeled MSSA, flow cytometry; type: cell-based, human; conditions: for Internalized bacteria (% vehicle control ± SEM), RSM structural analog: N = 5
[2] = tested on: HUVEC invasion by MRSA252 NRS71; assay: Invasion assay with hospital MRSA strain; type: cell-based, human; conditions: 10 μmol/L, 18-20 h pretreatment
Summary of the method: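 HUVEC pretreated 18-20 h with test compound or vehicle. MRSA252 NRS71 labeled through protein A with rabbit anti-mouse IgG Alexa Fluor 488 (final 8 μg/ml, RT, 20 min), washed, set to 3×10^8 CFU/ml. Infection at MOI 1440 (1 h, 37°C, 5% CO2), then lysostaphin (20 μg/ml)/gentamicin (50 μg/ml) for 45 min. Cells scraped and fixed in 1% BSA/0.74% formaldehyde; MFI from 1500 FSC/SSC-gated cells, as % control.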

HUVEC invasion by NRS123 = assay: Invasion assay with community-acquired MRSA strain; type: cell-based, human; conditions: 10 μmol/L, 18-20 h pretreatment
Summary of the method: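 Attachment Factor-coated dishes seeded with HUVEC, pretreated 18-20 h with test compound or matched vehicle. Stocks were 5 mmol/L in DMSO or PEG, diluted to 1 mmol/L in solvent, then into EndoGRO-LS. Unlabeled saline-washed NRS123 at MOI 1440 (1 h, 37°C). Extracellular bacteria killed with 20 μg/ml lysostaphin/50 μg/ml gentamicin (45 min). Cells lysed with 1% saponin/PBS (20 min); dilutions plated on TSA (16 h), CFU/ml counted.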

[3] = tested on: actin stress fibers in HUVEC; assay: Actin stress fiber disassembly, immunofluorescence; type: cell-based, human; conditions: 10 μmol/L, 18-20 h, infected 1 h
Summary of the method: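 HUVEC (3 × 10^5/ml, Attachment Factor-coated glass-bottom dishes) pretreated 18-20 h with PEG vehicle or test compound. Infected with S. aureus (MOI 1200, 1 h, 5% CO2, 37°C), PBS-washed, fixed in 4% paraformaldehyde (30 min), then permeabilized/blocked in 0.1% Triton/1% BSA. Stained with Alexa Fluor 488 phalloidin (1:40), imaged by confocal (40X water immersion). Scored as % cells lacking stress fibers, 100-200 cells/treatment from random fields; χ2 test.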

[4] = tested on: vinculin-containing adhesion complexes in HUVEC; assay: Vinculin-containing adhesion complexes, immunofluorescence; type: cell-based, human; conditions: 10 μmol/L, 18-20 h; vehicle control 64%
Summary of the method: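 HUVEC at 3 × 10^4 on Attachment Factor-coated glass-bottom dishes, treated 18-20 h with DMSO vehicle or test compound. Fixed, then permeabilized/blocked (0.1% Triton/1% BSA). Stained with anti-vinculin (1:25), then rabbit anti-mouse Alexa Fluor 488 (1:250). Confocal imaging at 63X water immersion; Z-stack maximum projections. Percentage of cells with adhesion complexes from 100-200 cells/treatment in random fields; χ2 test.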

β1 integrin subunit = assay: β1 integrin surface expression, flow cytometry; type: cell-based, human; conditions: 10 μmol/L, 18-20 h, vs vehicle control
Summary of the method: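 Following 18-20 h pretreatment (DMSO vehicle or test compound), integrin recycling stopped at 4°C for 15 min. Cells scraped and washed in FACS buffer, stained with PE-conjugated anti-β1 (30 min, on ice), then fixed in FACS buffer with 4% paraformaldehyde. PE MFI measured on 600 FSC-A/SSC-A-gated cells; expressed as percent control; Mann-Whitney Rank Sum test.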

[5] = tested on: HUVEC adhesion to human fibronectin; assay: Fibronectin adhesion assay; type: cell-based; conditions: 10 μmol/L, 18-20 h; vehicle control 24±4%
Summary of the method: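 Compound or DMSO vehicle applied to HUVEC for 18-20 h (invasion-assay plating). Wells coated with human fibronectin (20 μg/ml, 2 h, 37°C) and blocked with 2% BSA (30 min, RT). Scraped cells counted by flow cytometry for input, re-plated 2 h at 37°C/5% CO2. After PBS washes, adherent cells trypsinized, fixed, counted; normalized to input. Two pooled experiments, n=8/treatment.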

HUVEC = assay: Cytotoxicity assay; type: cell-based, human; conditions: 10 μmol/L; for Mean fluorescence intensity (×10^4± SEM), Compound: PI fluorescence, N = 3
Summary of the method: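 HUVEC plated and compound-treated as for invasion: 1×10^5 cells/ml in 35 mm dishes or 1×10^4 cells/ml in 96-well plates, Attachment Factor-coated. Cells scraped and washed in FACS buffer (2% BSA/0.1% sodium azide/PBS). Brief incubation with propidium iodide at 0.5 mg/ml, then fluorescence read at once on Accuri C6 flow cytometer; MFI reported.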

MSSA (ATCC 29213) = assay: Bactericidal activity assay, MSSA; type: cell-based, Staphylococcus aureus; conditions: 10 μmol/L; for CFU/ml (×10^10± SEM), Compound: 1 h, 1.2 × 10^8 CFU/ml incubated, N = 3
Summary of the method: (§1)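 Washed S. aureus (overnight TSB at 225 rpm, 37°C; subcultured; saline-washed), 1.2 × 10^8 CFU/ml, incubated with test compound or vehicle control in EndoGRO-LS medium (1 h, 5% CO2, 37°C). Serial dilutions plated on tryptic soy agar (18-20 h, 37°C); colonies counted and CFU/ml calculated.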

MRSA252 NRS71 = assay: Bactericidal activity assay, MRSA252 NRS71; type: cell-based, Staphylococcus aureus; conditions: 10 μmol/L
Summary of the method: as §1

NRS123 = assay: Bactericidal activity assay, NRS123; type: cell-based, Staphylococcus aureus
Summary of the method: as §1

[6] = tested on: HUVEC infected with Staphylococcus aureus; assay: Transmission electron microscopy of infected HUVEC; type: cell-based, human; conditions: 10 μmol/L, 18-20 h pretreatment, infected 2 h
Summary of the method: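 Coverslip HUVEC (3 × 10^5/ml) pretreated 18-20 h with PEG vehicle or test compound, infected with S. aureus (MOI 30, 2 h, 37°C). Lysostaphin/gentamicin removal (45 min), then 24 h in antibiotic medium. Fixed in 2.5% glutaraldehyde/2.0% paraformaldehyde/2 mmol/L Ca/1 mmol/L Mg; post-fixed in 1% OsO4/1.5% ferrocyanide in 0.1 mol/L cacodylate. Ethanol/propylene oxide dehydration, resin embedding. Ultrathin sections stained with uranyl acetate/lead citrate, imaged at 120 kV.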

[7] = tested on: endothelial cell invasion by S. aureus; conditions: cited from earlier work
S. aureus pneumonia = conditions: cited from earlier work

## COc1ccc(C2CC(c3ccccc3)=NN2c2ccc(S(N)(=O)=O)cc2)cc1 (stereo not shown) [ML 141, 4-[3-(4-methoxyphenyl)-5-phenyl-3,4-dihydropyrazol-2-yl]benzenesulfonamide]
[1]; 10 μmol/L 1 h pretreatment, media replaced with vehicle 40 min prior to invasion
  Mean fluorescence intensity in washout samples (reversibility): returned to baseline
[1]; 10 μmol/L, 18-20 h pretreatment, 1 h infection
  Mean fluorescence intensity compared to vehicle control: lower
[2]
  Invasion by MRSA252 NRS71: inhibited invasion
HUVEC invasion by NRS123
  Invasion by NRS123: inhibited invasion
[3]
  Actin stress fibers in infected cells: remained intact
[4]
  HUVEC with vinculin-containing adhesion complexes: 37%
β1 integrin subunit
  Expression of β1: No difference
[5]
  HUVEC adhesion to fibronectin: 14±2%
HUVEC
  Mean fluorescence intensity (×10^4± SEM), Compound: 2.1 ± 0.3 ×10^4
HUVEC; incubated 1 h
  Cytotoxicity in HUVEC: Cytotoxicity was not detected
MSSA (ATCC 29213)
  Bactericidal activity against MSSA: Bactericidal activity was not detected
  CFU/ml (×10^10± SEM), Compound: 1.8 ± 0.6 CFU/ml ×10^10
MRSA252 NRS71
  Bactericidal activity against MRSA252 NRS71: Bactericidal activity was not detected
MRSA252 NRS71; 1 h, 1.2 × 10^8 CFU/ml incubated
  CFU/ml recovered, MRSA252 NRS71: 1.9 × 10^10 ±0.2 CFU/ml
NRS123; 10 μmol/L
  Bactericidal activity against NRS123: Bactericidal activity was not detected
NRS123; 1.2 × 10^8 CFU/ml incubated, vehicle control 4.5 × 10^10 ±0.6
  CFU/ml recovered, NRS123: 5.6 × 10^10 ±1.5 CFU/ml
[6]
  Organelles 24 h post-invasion (ultrastructure): remained intact
[6]; 24 h post-invasion
  Filopodia at the host cell membrane in response to bacteria: not detected

## NS(=O)(=O)c1ccc(N2N=C(c3ccccc3)CC2c2ccc3c(c2)OCO3)cc1 (stereo not shown) [RSM 05]
[1]; 10 μmol/L
  Internalized bacteria (% vehicle control ± SEM), RSM structural analog: 38 ± 3 % ^††
HUVEC
  Mean fluorescence intensity (×10^4± SEM), Compound: 3.9 ± 0.2 ×10^4
MSSA (ATCC 29213)
  CFU/ml (×10^10± SEM), Compound: 1.6 ± 0.3 CFU/ml ×10^10

## COc1ccc(C2=NN(c3ccc(S(N)(=O)=O)cc3)C(c3ccc4c(c3)OCO4)C2)cc1 (stereo not shown) [RSM 06]
[1]; 10 μmol/L
  Internalized bacteria (% vehicle control ± SEM), RSM structural analog: 23 ± 1 % ^†††
HUVEC
  Mean fluorescence intensity (×10^4± SEM), Compound: 2.8 ± 0.1 ×10^4
MSSA (ATCC 29213)
  CFU/ml (×10^10± SEM), Compound: 1.0 ± 0.3 CFU/ml ×10^10

## COc1ccc(C2=NN(c3ccc(S(N)(=O)=O)cc3)C(c3ccccc3)C2)cc1 (stereo not shown) [RSM 07]
[1]; 10 μmol/L
  Internalized bacteria (% vehicle control ± SEM), RSM structural analog: 34 ± 2 % ^††
HUVEC
  Mean fluorescence intensity (×10^4± SEM), Compound: 2.5 ± 0.4 ×10^4
MSSA (ATCC 29213)
  CFU/ml (×10^10± SEM), Compound: 2.8 ± 0.3 CFU/ml ×10^10

## COc1ccc(C2CC(c3ccccc3)=NN2c2ccc(S(N)(=O)=O)cc2)cc1OC (stereo not shown) [RSM 15]
[1]; 10 μmol/L
  Internalized bacteria (% vehicle control ± SEM), RSM structural analog: 45 ± 1 % ^†††
HUVEC
  Mean fluorescence intensity (×10^4± SEM), Compound: 4.0 ± 0.4 ×10^4
MSSA (ATCC 29213)
  CFU/ml (×10^10± SEM), Compound: 2.0 ± 0.2 CFU/ml ×10^10

## COc1ccc(C2=NN(c3ccc(S(N)(=O)=O)cc3)C(c3ccc(OC)c(OC)c3)C2)cc1 (stereo not shown) [RSM 16]
[1]; 10 μmol/L
  Internalized bacteria (% vehicle control ± SEM), RSM structural analog: 63 ± 4 % ^†††
HUVEC
  Mean fluorescence intensity (×10^4± SEM), Compound: 1.4 ± 0.2 ×10^4
MSSA (ATCC 29213)
  CFU/ml (×10^10± SEM), Compound: 1.8 ± 0.4 CFU/ml ×10^10

## COc1ccc(C2C(C)C(c3ccccc3)=NN2c2ccc(S(N)(=O)=O)cc2)cc1 (stereo not shown) [RSM 19]
[1]; 10 μmol/L
  Internalized bacteria (% vehicle control ± SEM), RSM structural analog: 61 ± 2 % ^††
HUVEC
  Mean fluorescence intensity (×10^4± SEM), Compound: 2.6 ± 0.01 ×10^4

## COCCOc1ccc(C2=NN(c3ccc(S(N)(=O)=O)cc3)C(c3ccc(Cl)cc3)C2)cc1 (stereo not shown) [RSM 20]
[1]; 10 μmol/L
  Internalized bacteria (% vehicle control ± SEM), RSM structural analog: 61 ± 4 % ^††
HUVEC
  Mean fluorescence intensity (×10^4± SEM), Compound: 2.1 ± 0.2 ×10^4
MSSA (ATCC 29213)
  CFU/ml (×10^10± SEM), Compound: 2.1 ± 0.4 CFU/ml ×10^10

## COc1ccc(C2C3Cc4ccccc4C3=NN2c2ccc(S(N)(=O)=O)cc2)cc1 (stereo not shown) [RSM 21]
[1]; 10 μmol/L
  Internalized bacteria (% vehicle control ± SEM), RSM structural analog: 79 ± 3 % ^†
HUVEC
  Mean fluorescence intensity (×10^4± SEM), Compound: 2.8 ± 0.09 ×10^4
MSSA (ATCC 29213)
  CFU/ml (×10^10± SEM), Compound: 3.0 ± 0.2 CFU/ml ×10^10

## CCC(C)(C)C(=O)O[C@H]1C[C@@H](C)C=C2C=C[C@H](C)[C@H](CC[C@@H]3C[C@@H](O)CC(=O)O3)[C@H]21 [simvastatin]
[7]
  Endothelial cell invasion by S. aureus: decreased
S. aureus pneumonia
  Survival in a murine model of pneumonia: improved survival
